Screens from PubChem.
ROMK mod – ROMK potassium channel modulators, primary screen, cell-based, thallium flux, MLSMR library; 2% of 130,000 active; B-score at 10 µM; Tet-inducible ROMK, thallium flux fluorescence; actives lie on both sides; ATP-sensitive inward rectifier potassium channel 1 (Homo sapiens), P48048;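 active = signal ratio slope over the read window, or its plate-corrected B-score, at least 3 SD from the plate mean, either direction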;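 note: B-score of the F/F0 ratio slope over 7 to 12 s after thallium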
Target sequence (P48048 whole entry, looked up): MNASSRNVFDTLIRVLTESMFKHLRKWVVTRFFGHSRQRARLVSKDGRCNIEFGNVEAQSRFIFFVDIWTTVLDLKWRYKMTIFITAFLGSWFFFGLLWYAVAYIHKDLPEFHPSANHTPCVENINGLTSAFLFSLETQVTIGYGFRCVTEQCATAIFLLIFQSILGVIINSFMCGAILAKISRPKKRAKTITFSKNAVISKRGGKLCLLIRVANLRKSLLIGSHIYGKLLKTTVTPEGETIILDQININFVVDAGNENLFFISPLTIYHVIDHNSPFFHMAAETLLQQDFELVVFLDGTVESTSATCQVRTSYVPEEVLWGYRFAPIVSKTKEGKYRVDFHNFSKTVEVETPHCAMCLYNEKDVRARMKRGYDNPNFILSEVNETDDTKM
Lmaj promast – Leishmania major promastigote growth inhibition, primary screen | 9% of 200,000 active | Leishmania major promastigotes, resazurin fluorescence viability | inhibition, % at 10 µM; in the data active = inhibition above about 50%;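 note: promastigotes grown with compound for 44 hours at 28 °C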
WT yeast gro inh – growth inhibition of WT strain, primary screen, mitochondrial fusion inhibitor project, WT and mutant strains, chemical genetic; 2.1% of 190,000 active; AID 1362, 2008; mitochondrial fusion phenotypic screen; inhibition, % at 10 µM; in the data active = inhibition above about 58%; tested in S. cerevisiae
Diaphorase act – compounds boosting diaphorase resazurin reduction – biochemical, uHTS, resorufin fluorescence, counter-screen for diaphorase-coupled primary assays, primary screen; Diaphorase/resazurin coupled assay, 16 min; active compounds read high; 1 = vehicle wells, 0 = NADH-free wells; activation factor at 20 µM; 0.005% of 190,000 active; AID 1229, 2008;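 active = diaphorase activity raised at least twofold by the compound at 20 µM; inactive = activation factor below 2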
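Material: purified diaphorase enzyme from Clostridium kluyveri; Also added: 0.114 mM NADH and 0.1 mM resazurin, final amounts; Doses: single compound dose of 20 µM, 1% DMSO final; Times: 16 min enzyme reaction, ambient temperature; Detection: resorufin fluorescence, excitation 544 nm, emission 590 nm; Measure: increased resorufin signal from activators or reducing compounds.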
Diaph inh CS – diaphorase inhibitors and chemical oxidizers, primary screen, counter-screen for diaphorase-coupled primary assays, biochemical, uHTS, resorufin fluorescence. diaphorase resazurin-to-resorufin fluorescence, NADH, 16 min; bacterial (C. kluyveri) enzyme, not human. inhibition, % at 20 µM. 0.69% of 190,000 active. AID 1217, 2008;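 active = primary screen inhibition at 20 µM above a set limit, cut at about 50% in these data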;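 note: plate controls were DMSO with full reaction for no effect and wells lacking NADH for full effect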
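Test system: Clostridium kluyveri diaphorase enzyme / Quantity: diaphorase at 0.14 U/mL in enzyme working solution / Incubation: 16-min room-temperature incubation before reading / Benchmarks: NADH-free wells as positive control, DMSO-only neutral wells / Signal: resorufin fluorescence 544/590 nm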
KCC2 mod – KCC2 cotransporter modulators, thallium flux, primary screen, cell-based, HEK293 KCC2, FluoZin-2 fluorescence, MLSMR; Solute carrier family 12 member 5 (Homo sapiens), Q9H2X9; KCC2 cells, thallium flux FluoZin-2 fluorescence; B-score of Tl+ flux slope (higher = more flux/activation; lower = inhibition) at 10 µM; 2.2% of 190,000 active; AID 1456, 2008;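 active = thallium flux slope and its plate-corrected score both differing from the plate sample mean at a set confidence after two filtering rounds, in either direction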;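 note: slope of fluorescence scaled to starting intensity during 10 to 20 s after thallium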
KCC2 secondary – KCC2 modulators in sodium-free buffer, confirmation, cell-based, HEK293 KCC2, thallium flux, secondary assay. shares compounds with KCC2 mod. AID 1713, 2009. normalised thallium flux (F/F0 slope) at 10 µM. FluoZin2 fluorescence; active compounds read high. 15% of 3,700 active;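 active = thallium flux slope above the same plate's solvent-only control mean plus 3 SD; inconclusive = the two replicate wells disagree; inactive = no significant difference from solvent-only control wells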
KCC2 bumet counter – thallium flux persisting under bumetanide in KCC2 cells, confirmation, counter-screen for KCC2 modulator project, cell-based, HEK293 KCC2, FluoZin2, secondary assay 3 | shares compounds with KCC2 mod | HEK293-KCC2 + bumetanide/ouabain; active compounds read high | normalized thallium flux at 10 µM | 49% of 3,700 active;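 active = thallium entry rate above the same plate's blocked-transporter control wells by more than 3 SD; inconclusive = the two repeat wells disagree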;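 note: raw slope of fluorescence over initial fluorescence between 10 and 20 s after thallium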
KCC2 secondary2 – KCC2 modulators without ouabain present, confirmation, cell-based, HEK293 KCC2, thallium flux, FluoZin2, secondary assay 2; normalized thallium flux at 10 µM; 23% of 3,700 active; AID 1715, 2009; shares compounds with KCC2 mod; thallium flux FluoZin2 fluorescence; actives lie on both sides; F/F0 rise rate, 10–20 s post-thallium;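 active = thallium flux slope more than 3 SD above or below the plate's solvent-only control mean, mostly below; inconclusive = the two repeat wells disagreed; inactive = no significant shift from solvent-only controls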;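 note: raw slope with 0.1% DMSO as baseline and bumetanide as block control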
HEK293 Tl flux – thallium flux modulation in parental HEK cells, confirmation, counter-screen for KCC2 modulator project, cell-based, counterscreen 1; thallium flux rate (normalised fluorescence) at 10 µM; HEK293 parental cells, thallium flux FluoZin2, ouabain; baseline-ratio fluorescence slope, 10–20 s after thallium; 46% of 3,700 active; shares compounds with KCC2 mod;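 active = thallium flux rate significantly above the same plate's solvent-only control wells, beyond their mean plus 3 SD; inconclusive = the two replicate wells gave conflicting results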
KCC2 ouabain – KCC2 inhibitors and activators, ouabain retest, confirmation, HEK-KCC2 cells. shares compounds with KCC2 mod. HEK293-KCC2, thallium flux FluoZin2 fluorescence; bidirectional: low = inhibitor, high = activator. raw Tl+ flux slope (below DMSO = inhibition, above = activation) at 10 µM. 48% of 3,700 active. AID 1717, 2009;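 active = thallium flux slope beyond 3 SD from same-plate DMSO control mean in most replicates, usually higher, sometimes lower; inconclusive = repeat tests gave conflicting results; inactive = no significant difference from controls in most replicates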;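 note: slope of initial-normalized fluorescence between seconds 10 and 20 after thallium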
HEK293 Tl flux2 – native HEK Tl+ uptake effects, second counter-screen – HEK cells, counterscreen 2, counter-screen for KCC2 modulator project, confirmation; shares compounds with KCC2 mod; HEK293 parental, thallium flux FluoZin-2 fluorescence slope; thallium flux slope at 10 µM; 33% of 3,700 active; AID 1718, 2009;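 active = thallium flux slope above the same plate's solvent-control mean plus 3 SD in both duplicate wells; inconclusive = duplicate wells that disagreed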;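 note: run without ouabain in cells lacking the KCC2 cotransporter; slope of fluorescence scaled to its starting value between 10 and 20 s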
The depositor's hits bear a star; ? = inconclusive; nt = no result shown. An excerpt weighted towards active compounds, which were near 12% of everything screened.

SMILES	ROMK mod	Lmaj promast	WT yeast gro inh	Diaphorase act	Diaph inh CS	KCC2 mod	KCC2 secondary	KCC2 bumet counter	KCC2 secondary2	HEK293 Tl flux	KCC2 ouabain	HEK293 Tl flux2
CCOc1cc(S(=O)(=O)NCc2ccccc2)ccc1F	-1.1	20	10	0.9	10	nt	?	0.0053	0.024*	0.0075	?	0.011
O=C(Nc1nnc(-c2ccc3c(c2)CCCC3)o1)c1c(F)cccc1F	0.84	-8	56	0.9	8	16*	0.017*	0.047*	0.037	0.02*	0.035*	0.013*
CCC(C)NC(=O)c1c(F)c(F)c(F)c(F)c1F (stereo not given)	0.37	-5	-18	1.1	-13	0.15	nt	nt	nt	nt	nt	nt
Cc1[nH]n(-c2ccc([N+](=O)[O-])cc2)c(=O)c1C=NCCc1ccc(S(N)(=O)=O)cc1	-0.7	0	-12	0.9	10	0.6	nt	nt	nt	nt	nt	nt
CCn1c(SCC(=O)Nc2ccc(-c3nc4ccc(C)cc4s3)cc2)nnc1-c1ccccc1	1.3	-8	-7	0.9	10	-0.077	nt	nt	nt	nt	nt	nt
COc1ccccc1C(=O)c1cc2ccc(O)cc2oc1=O	nt	-3	-12	1	2	-1.7	nt	nt	nt	nt	nt	nt
CCC(C)(C)n1nnnc1C(C(C)C)N(Cc1cccnc1)Cc1ccco1 (stereo not given)	-1.2	45	7	0.9	11	-0.7	nt	nt	nt	nt	nt	nt
CCn1c(-c2ccc(F)cc2)cnc1SCC(=O)N1CCCCC1C (stereo not given)	-0.039	4	19	0.9	12	-1.6	nt	nt	nt	nt	nt	nt
Cc1c2c(nc3ccccc13)CCC(C)C2 (stereo not given)	-1.2	24	16	1	0	0.28	nt	nt	nt	nt	nt	nt
COc1cccc(/C=N\NC(=O)c2sc(N)nc2C)c1OC	1.3	7	nt	0.9	7	-0.14	nt	nt	nt	nt	nt	nt
Cc1ccc(S(=O)(=O)N2CCC(=O)N(C(COCc3cccc(C)c3)Cc3ccccc3)CC2)cc1 (stereo not given)	-1.7	36	7	0.9	6	-1.7	nt	nt	nt	nt	nt	nt
Cc1ccc(NC(=O)CSc2nccn2Cc2ccccc2)cc1C	nt	5	2	0.9	6	-3.1*	?	0.0042	0.029	0.0053*	0.02*	0.0092
O=C(CNC(=O)c1cccs1)N/N=C/c1c[nH]c2ccccc12	-0.25	-2	-6	0.9	13	-1.9	nt	nt	nt	nt	nt	nt
CCCOC(=O)c1ccc(NC(=O)CCOc2ccccc2)cc1	-0.11	31	17	0.8	24	-0.36	nt	nt	nt	nt	nt	nt
N#Cc1c(Cl)nc(SCc2ccccc2)nc1-c1ccccc1	nt	-8	6	1	-2	-4.9*	0.0055	0.0039	0.024*	0.0055*	0.014*	0.0083*
C/C(=N\Nc1ccc(C(=O)O)cc1)c1ccc(-n2ccnc2)cc1	0.61	-10	-8	0.8	22	-1.1	nt	nt	nt	nt	nt	nt
COc1ccccc1CNc1cc(C)ccc1C	0.78	5	-3	0.8	21	0.8	nt	nt	nt	nt	nt	nt
CC(C)(C)NC(=O)C(=O)NNC(=O)c1ccccc1Br	0.16	-6	-5	0.9	8	9.6*	0.015*	0.024*	0.036	?	0.03*	0.012
CC(=O)Nc1ccc(C(=O)N2CCCC2)cc1	nt	-7	8	0.9	12	-4.5*	0.0061	0.0047	0.03	0.0081	0.019	0.011
CN(C)CCNC(=O)CNC(=S)N(Cc1ccccc1)Cc1ccccc1F	-0.82	-2	20	1	4	0.046	nt	nt	nt	nt	nt	nt
S=c1nc(-c2sccc2OCc2ccc(Cl)cc2Cl)[nH][nH]1	0.056	-4	64*	0.5	54*	24*	0.0071	0.087*	0.029	0.023*	?	0.013*
COc1ccc(-n2c(SCc3ccc([N+](=O)[O-])cc3)nnc2-c2ccc(C)cc2)cc1	nt	16	43	1	4	-0.95	nt	nt	nt	nt	nt	nt
CN(C)c1ccc(C(c2nnnn2C2CCCCC2)N2CCN(C(=O)c3ccco3)CC2)cc1 (stereo not given)	nt	28	nt	nt	nt	1.2	nt	nt	nt	nt	nt	nt
CCCn1c(O)c(N=Nc2ccc3ccccc3n2)c2ccccc21	0.37	-7	18	0.8	19	-5*	0.01	0.011*	0.03	0.0087*	0.021	0.011
COc1ccc(NC(=S)NCCCc2ccccc2)cc1	0.012	1	18	0.8	23	-4.8*	0.015	?	0.023*	0.0067	0.015	0.0094
CC(C)CCn1c(=O)c2ccccc2n2c(CN3CCCC3)nnc12	0.5	4	2	0.8	22	-0.012	nt	nt	nt	nt	nt	nt
N#Cc1ccc(C23CC4(C2)[C@H](CN(Cc2ccc(-c5ccccc5)cc2)[C@@H]4c2ccccc2)C3c2ccccc2)cc1 (stereo not given in full)	nt	nt	nt	nt	nt	3.7*	0.015	0.0049	0.026	0.0075	0.016	0.01
O=C(Cn1cnc2c(nnn2Cc2ccccc2)c1=O)N1CCN(c2ccccc2)CC1	nt	41	-3	0.9	11	-4.5*	0.0065	0.0065	0.032	0.0086	0.014*	0.011
CC(=O)Nc1ccc(N/C(N)=N/c2nc(C)cc(C)n2)cc1	-1.1	9	-3	1	4	0.77	nt	nt	nt	nt	nt	nt
